As a reminder, the IC50 is the concentration that gives 50% inhibition. A higher IC50 goes with weaker potency.

The species entered for assay [1] is Homo sapiens. Briefly: Selectivity ratio of IC50 for FAAH T488A mutant (unknown origin) expressed in human HeLa cells after 18 hrs to IC50 for FAAH (unknown origin) expressed in human HeLa cells transfected with empty vector after 18 hrs. In kind it is cell-based.
The target of assay [2] is T1, Fatty-acid amide hydrolase 1 (Homo sapiens, UniProt O00519).
T1 sequence (O00519 whole entry): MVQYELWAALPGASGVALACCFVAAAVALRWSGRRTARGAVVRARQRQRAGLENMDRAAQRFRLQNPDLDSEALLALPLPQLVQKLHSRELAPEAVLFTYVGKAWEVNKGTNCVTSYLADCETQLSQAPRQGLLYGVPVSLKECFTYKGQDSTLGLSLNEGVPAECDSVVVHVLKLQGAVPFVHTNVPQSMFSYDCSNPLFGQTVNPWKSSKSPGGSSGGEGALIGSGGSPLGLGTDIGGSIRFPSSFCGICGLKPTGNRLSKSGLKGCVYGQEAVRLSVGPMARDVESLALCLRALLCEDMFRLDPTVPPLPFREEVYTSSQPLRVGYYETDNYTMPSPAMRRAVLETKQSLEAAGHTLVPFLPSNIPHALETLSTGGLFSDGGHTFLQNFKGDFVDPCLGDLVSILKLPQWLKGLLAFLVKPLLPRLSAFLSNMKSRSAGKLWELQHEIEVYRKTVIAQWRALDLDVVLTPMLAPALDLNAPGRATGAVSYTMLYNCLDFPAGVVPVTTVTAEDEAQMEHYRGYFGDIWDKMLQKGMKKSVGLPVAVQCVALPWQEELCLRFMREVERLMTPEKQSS
Briefly: Inhibition of FAAH (unknown origin) expressed in human HeLa cells using [3H]AEA as substrate after 2 hrs by liquid scintillation counting analysis. The format is cell-based.

In assay [3] the target is T1, Fatty-acid amide hydrolase 1. The experiment in a line: Inhibition of FAAH (unknown origin) expressed in human HeLa cells transfected with empty vector using [3H]AEA as substrate after 18 hrs. The format is cell-based.
For assay [4], the species on record is Homo sapiens. Briefly: Selectivity ratio of IC50 for FAAH T488A mutant (unknown origin) expressed in human HeLa cells after 2 hrs to IC50 for FAAH (unknown origin) expressed in human HeLa cells transfected with empty vector after 2 hrs. The format is cell-based.
Assay [5] concerns the target T2, Fatty-acid amide hydrolase 1 (Homo sapiens, UniProt O00519, T488A). Briefly: Inhibition of FAAH T488A mutant (unknown origin) expressed in human HeLa cells using [3H]AEA as substrate after 18 hrs. The format is cell-based.
In assay [6] the target is T1, Fatty-acid amide hydrolase 1. Briefly: Inhibition of FAAH (unknown origin) expressed in human HeLa cells using [3H]AEA as substrate after 18 hrs. The format is cell-based.
Assay [7] has the same target. The experiment in a line: Inhibition of FAAH (unknown origin) expressed in human HeLa cells transfected with empty vector using [3H]AEA as substrate after 2 hrs by liquid scintillation counting analysis. The format is cell-based.
Assay [8] addresses T2, Fatty-acid amide hydrolase 1. Briefly: Inhibition of FAAH T488A mutant (unknown origin) expressed in human HeLa cells using [3H]AEA as substrate after 2 hrs by liquid scintillation counting analysis. In kind it is cell-based.
Assay [9] deals with T3, Fatty-acid amide hydrolase 1 (Rattus norvegicus, UniProt P97612).
T3 sequence (P97612 whole entry): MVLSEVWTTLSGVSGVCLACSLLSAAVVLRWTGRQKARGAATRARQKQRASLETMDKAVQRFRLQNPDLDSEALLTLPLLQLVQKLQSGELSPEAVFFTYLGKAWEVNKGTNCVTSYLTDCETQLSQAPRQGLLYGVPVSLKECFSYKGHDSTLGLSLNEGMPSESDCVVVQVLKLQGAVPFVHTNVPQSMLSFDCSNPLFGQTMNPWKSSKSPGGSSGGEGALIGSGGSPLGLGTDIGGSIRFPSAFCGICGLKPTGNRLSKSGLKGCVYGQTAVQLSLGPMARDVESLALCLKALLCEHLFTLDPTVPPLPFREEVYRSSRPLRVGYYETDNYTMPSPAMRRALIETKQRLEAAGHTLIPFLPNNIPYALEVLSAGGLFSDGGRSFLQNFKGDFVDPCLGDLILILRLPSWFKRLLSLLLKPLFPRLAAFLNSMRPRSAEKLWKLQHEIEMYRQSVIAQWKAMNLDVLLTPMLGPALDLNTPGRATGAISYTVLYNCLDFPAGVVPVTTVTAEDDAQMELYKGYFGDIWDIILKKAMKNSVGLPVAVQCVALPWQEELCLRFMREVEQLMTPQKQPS
The experiment in a line: Inhibition of rat brain FAAH using [3H]AEA as substrate. In a few lines: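 Brains (minus cerebella) of adult Wistar or Sprague-Dawley rats homogenized in HEPES/MgCl2 pH 7.0, washed by repeated centrifugation, preincubated 15 min at 37 °C, resuspended in Tris-HCl/EDTA/MgCl2 pH 7.4. 1 µg protein per assay mixed on ice with inhibitor, then 0.5 µM [3H]AEA with fatty acid-free BSA, 10 min at 37 °C. Charcoal/HCl stop, supernatant counted. At least five half-log concentrations, at least 3 experiments.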

T2 sequence (O00519 whole entry T488A): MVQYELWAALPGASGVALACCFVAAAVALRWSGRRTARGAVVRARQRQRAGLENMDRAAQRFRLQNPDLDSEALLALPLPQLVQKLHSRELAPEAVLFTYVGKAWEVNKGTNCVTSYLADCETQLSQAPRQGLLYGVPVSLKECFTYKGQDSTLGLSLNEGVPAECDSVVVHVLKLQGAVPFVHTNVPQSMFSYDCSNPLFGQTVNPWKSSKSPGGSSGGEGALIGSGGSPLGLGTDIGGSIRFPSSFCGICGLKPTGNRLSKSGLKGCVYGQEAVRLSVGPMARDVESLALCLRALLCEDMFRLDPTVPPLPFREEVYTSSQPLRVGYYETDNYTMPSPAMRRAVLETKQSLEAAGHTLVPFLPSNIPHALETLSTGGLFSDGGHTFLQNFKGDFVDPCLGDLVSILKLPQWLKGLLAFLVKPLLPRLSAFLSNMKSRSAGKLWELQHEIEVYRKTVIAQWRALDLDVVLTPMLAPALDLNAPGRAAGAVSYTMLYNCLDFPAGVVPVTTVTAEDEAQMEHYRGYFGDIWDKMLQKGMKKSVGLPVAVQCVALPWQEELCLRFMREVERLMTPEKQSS

In the case of `Cc1cccnc1NC(=O)[C@H](C)c1ccc(-c2ccccc2)c(F)c1`, the Ratio IC50 was 3.5 in the assay listed under Homo sapiens [1] and 0.9 to 3.1 in the assay filed under Homo sapiens [4]. Also, the IC50 in assay [2] was 0.7 µM; in assay [3], 8 µM; in assay [5], 28 µM; in [6], 8.3 µM; in assay [7] it was 0.65 to 3 µM; in assay [8], 2 to 2.3 µM.

For the compound `CCCCC/C=C\C/C=C\C/C=C\C/C=C\CCCC(=O)NCCc1c[nH]c2ccc(O)cc12`, the IC50 in assay [9] stood at 1.2 µM.

(Values after ChEMBL document CHEMBL4138113, “Novel propanamides as fatty acid amide hydrolase inhibitors” (Eur J Med Chem, 2017).)
